≈ marks a conversion by molar mass, not a printed value. Calls of active or inactive are those of the source. The rule behind the calls is not given here.
Columns and labels:
Candida albicans [1] = test: Antifungal activity against Candida albicans ATCC 10231 assessed as fungal growth inhibition by double dilution method; assay type: functional
Procedure, shortened: (§1)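 Broth microdilution after CLSI M27-A3/M38-A2 with minor changes. Single colony grown overnight in YPD at 35 °C, 200 rpm. Compound final range 0.06-31.3 µg/mL; incubated 48 h at 35 °C.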

Candida albicans [2] = test: Antifungal activity against Candida albicans ATCC 64124 assessed as fungal growth inhibition by double dilution method; assay type: functional
Procedure, shortened: (§2)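 Broth microdilution after CLSI M27-A3/M38-A2 with minor modifications. A single colony was grown overnight in YPD at 35 °C with shaking at 200 rpm. Cells were mixed 1:1 with compound (final 0.06-31.3 µg/mL, from DMSO stocks) and incubated 48 h at 35 °C.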

Candida albicans [3] = test: Antifungal activity against itraconazole/fluconazole susceptible Candida albicans ATCC MYA-2876 assessed as fungal growth inhibition by double dilution method; assay type: functional; procedure, shortened: as §2
Candida albicans [4] = test: Antifungal activity against itraconazole/fluconazole resistant Candida albicans ATCC 90819 assessed as fungal growth inhibition by double dilution method; assay type: functional; procedure, shortened: as §2
Candida albicans [5] = test: Antifungal activity against itraconazole/fluconazole susceptible Candida albicans ATCC MYA-2310 assessed as fungal growth inhibition by double dilution method; assay type: functional; procedure, shortened: as §2
Candida albicans [6] = test: Antifungal activity against itraconazole/fluconazole resistant Candida albicans ATCC MYA-1237 assessed as fungal growth inhibition by double dilution method; assay type: functional; procedure, shortened: as §2
Candida albicans [7] = test: Antifungal activity against itraconazole/fluconazole resistant Candida albicans ATCC MYA-1003 assessed as fungal growth inhibition by double dilution method; assay type: functional; procedure, shortened: as §2
Nakaseomyces glabratus [8] = test: Antifungal activity against Candida glabrata ATCC 2001 assessed as fungal growth inhibition by double dilution method; assay type: functional; procedure, shortened: as §1
Pichia kudriavzevii [9] = test: Antifungal activity against Pichia kudriavzevii ATCC 6258 assessed as fungal growth inhibition by double dilution method; assay type: functional; procedure, shortened: as §1
Nakaseomyces glabratus [10] = test: Antifungal activity against Candida glabrata ATCC 22019 assessed as fungal growth inhibition by double dilution method; assay type: functional; procedure, shortened: as §1
[Candida] auris [11] = Antifungal activity against Candida auris AR Bank # 0384 assessed as fungal growth inhibition by double dilution method; assay type: functional; conditions: Candidozyma auris; procedure, shortened: as §1
[Candida] auris [12] = Antifungal activity against Candida auris AR Bank # 0390 assessed as fungal growth inhibition by double dilution method; assay type: functional; conditions: Candidozyma auris; procedure, shortened: as §1
Cryptococcus neoformans = test: Antifungal activity against Cryptococcus neoformans ATCC MYA-895 assessed as fungal growth inhibition by double dilution method; assay type: functional; procedure, shortened: as §1
Aspergillus terreus = test: Antifungal activity against Aspergillus terreus ATCC MYA-3633 assessed as fungal growth inhibition by double dilution method; assay type: functional
Aspergillus fumigatus [13] = test: Antifungal activity against Aspergillus fumigatus NRRL 163 assessed as fungal growth inhibition by double dilution method; assay type: functional
Aspergillus flavus = test: Antifungal activity against Aspergillus flavus ATCC MYA-3631 assessed as fungal growth inhibition by double dilution method; assay type: functional
Aspergillus nidulans = test: Antifungal activity against Aspergillus nidulans ATCC 38163 assessed as fungal growth inhibition by double dilution method; assay type: functional
Aspergillus fumigatus [14] = test: Antifungal activity against Aspergillus fumigatus NRRL 5109 assessed as fungal growth inhibition by double dilution method; assay type: functional
Aspergillus fumigatus [15] = test: Antifungal activity against Aspergillus fumigatus NRRL 6113 assessed as fungal growth inhibition by double dilution method; assay type: functional
[Candida] auris [16] = Antifungal activity against Candida auris AR Bank # 381 assessed as fungal growth inhibition by double dilution method; assay type: functional; conditions: Candidozyma auris; procedure, shortened: as §1
[Candida] auris [17] = Antifungal activity against Candida auris AR Bank # 382 assessed as fungal growth inhibition by double dilution method; assay type: functional; conditions: Candidozyma auris; procedure, shortened: as §1
[Candida] auris [18] = Antifungal activity against Candida auris AR Bank # 383 assessed as fungal growth inhibition by double dilution method; assay type: functional; conditions: Candidozyma auris; procedure, shortened: as §1
[Candida] auris [19] = Antifungal activity against Candida auris AR Bank # 384 assessed as fungal growth inhibition by double dilution method; assay type: functional; conditions: Candidozyma auris; procedure, shortened: as §1
[Candida] auris [20] = Antifungal activity against Candida auris AR Bank # 385 assessed as fungal growth inhibition by double dilution method; assay type: functional; conditions: Candidozyma auris; procedure, shortened: as §1
[Candida] auris [21] = Antifungal activity against Candida auris AR Bank # 386 assessed as fungal growth inhibition by double dilution method; assay type: functional; conditions: Candidozyma auris; procedure, shortened: as §1
[Candida] auris [22] = Antifungal activity against Candida auris AR Bank # 387 assessed as fungal growth inhibition by double dilution method; assay type: functional; conditions: Candidozyma auris; procedure, shortened: as §1
[Candida] auris [23] = Antifungal activity against Candida auris AR Bank # 388 assessed as fungal growth inhibition by double dilution method; assay type: functional; conditions: Candidozyma auris; procedure, shortened: as §1
[Candida] auris [24] = Antifungal activity against Candida auris AR Bank # 389 assessed as fungal growth inhibition by double dilution method; assay type: functional; conditions: Candidozyma auris; procedure, shortened: as §1
[Candida] auris [25] = Antifungal activity against Candida auris AR Bank # 390 assessed as fungal growth inhibition by double dilution method; assay type: functional; conditions: Candidozyma auris; procedure, shortened: as §1
Candida duobushaemulonii [26] = test: Antifungal activity against Candida duobushaemulonii AR Bank # 391 assessed as fungal growth inhibition by double dilution method; assay type: functional; conditions: Candidozyma duobushaemuli; procedure, shortened: as §1
Candida duobushaemulonii [27] = test: Antifungal activity against Candida duobushaemulonii AR Bank # 392 assessed as fungal growth inhibition by double dilution method; assay type: functional; conditions: Candidozyma duobushaemuli; procedure, shortened: as §1
[Candida] haemuloni [28] = Antifungal activity against Candida haemulonii AR Bank # 393 assessed as fungal growth inhibition by double dilution method; assay type: functional; conditions: Candidozyma haemuli; procedure, shortened: as §1
Candida duobushaemulonii [29] = test: Antifungal activity against Candida duobushaemulonii AR Bank # 394 assessed as fungal growth inhibition by double dilution method; assay type: functional; conditions: Candidozyma duobushaemuli; procedure, shortened: as §1
[Candida] haemuloni [30] = Antifungal activity against Candida haemulonii AR Bank # 395 assessed as fungal growth inhibition by double dilution method; assay type: functional; conditions: Candidozyma haemuli; procedure, shortened: as §1
Kodamaea ohmeri = test: Antifungal activity against Kodamaea ohmeri AR Bank # 396 assessed as fungal growth inhibition by double dilution method; assay type: functional; procedure, shortened: as §1
Pichia kudriavzevii [31] = test: Antifungal activity against Pichia kudriavzevii AR Bank # 397 assessed as fungal growth inhibition by double dilution method; assay type: functional; procedure, shortened: as §1
Clavispora lusitaniae = test: Antifungal activity against Clavispora lusitaniae AR Bank # 398 assessed as fungal growth inhibition by double dilution method; assay type: functional; procedure, shortened: as §1
Saccharomyces cerevisiae [32] = test: Antifungal activity against Saccharomyces cerevisiae AR Bank # 399 assessed as fungal growth inhibition by double dilution method; assay type: functional; procedure, shortened: as §1
Saccharomyces cerevisiae [33] = test: Antifungal activity against Saccharomyces cerevisiae AR Bank # 400 assessed as fungal growth inhibition by double dilution method; assay type: functional; procedure, shortened: as §1
J774.A1 = test: Cytotoxicity against J774A.1 cells assessed as reduction in cell viability at 31.3 microg/ml; assay type: toxicity, cell-based; conditions: mouse, dose 31.3 µg/ml
Procedure, shortened: (§3)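 Cells in DMEM with 10% FBS and 1% Pen/Strep, seeded at 10,000 cells/well and held overnight at 37 °C, 5% CO2. Compounds added at final 31.3-0.12 µg/mL (0.05% DMSO vehicle) for 24 h. Resazurin then added for 6 h; fluorescence read at ex 560/em 590. Triton X-100 1% as positive control; values normalized to vehicle. Run in quadruplicate.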

HEK293 = test: Cytotoxicity against human HEK-293 cells assessed as reduction in cell viability at 31.3 microg/ml; assay type: toxicity, cell-based; conditions: dose 31.3 µg/ml; procedure, shortened: as §3
Candida albicans [34] = test: Antibiofilm activity against Candida albicans ATCC 10231 assessed as reduction in biofilm production at 1.96 to 3.9 microg/ml by biofilm formation assay; assay type: functional, organism-based; conditions: dose 1.96-3.9 µg/ml

Work on `O=C(NNc1ccc(F)cc1)c1ccccn1` yielded an MIC (Candida albicans [1]) of 0.12 µg/mL (≈ 0.519 µM), an MIC (Candida albicans [2]) of 0.98 µg/mL (≈ 4.24 µM) and an MIC (Candida albicans [3]) of 3.9 µg/mL (≈ 16.9 µM). The MIC (Candida albicans [4]) was 0.98 µg/mL (≈ 4.24 µM), the MIC (Candida albicans [5]) was 1.95 µg/mL (≈ 8.43 µM) and the MIC (Candida albicans [6]) was 1.95 µg/mL (≈ 8.43 µM). For the same molecule, the MIC (Candida albicans [7]) was 0.49 µg/mL (≈ 2.12 µM), the MIC (Nakaseomyces glabratus [8]) was 1.95 µg/mL (≈ 8.43 µM) and the MIC (Pichia kudriavzevii [9]) was 0.12 µg/mL (≈ 0.519 µM). The MIC (Nakaseomyces glabratus [10]) was 1.95 µg/mL (≈ 8.43 µM), the MIC ([Candida] auris [11]) was 3.9 µg/mL (≈ 16.9 µM) and the MIC ([Candida] auris [12]) was 0.98 µg/mL (≈ 4.24 µM). It also gave an MIC (Cryptococcus neoformans) of 0.24 µg/mL (≈ 1.04 µM), an MIC (Aspergillus terreus) of 1.95 µg/mL (≈ 8.43 µM) and an MIC (Aspergillus fumigatus [13]) of 31.3 µg/mL (≈ 135 µM). The MIC (Aspergillus flavus) was 31.3 µg/mL (≈ 135 µM), the MIC (Aspergillus nidulans) was 0.49 µg/mL (≈ 2.12 µM) and the MIC (Aspergillus fumigatus [14]) was 7.8 µg/mL (≈ 33.7 µM). The MIC (Aspergillus fumigatus [15]) was 15.6 µg/mL (≈ 67.5 µM), the MIC ([Candida] auris [16]) was 0.98 µg/mL (≈ 4.24 µM) and the MIC ([Candida] auris [17]) was 1.95 µg/mL (≈ 8.43 µM). It also gave an MIC ([Candida] auris [18]) of 1.95 µg/mL (≈ 8.43 µM), an MIC ([Candida] auris [19]) of 3.9 µg/mL (≈ 16.9 µM) and an MIC ([Candida] auris [20]) of 0.98 µg/mL (≈ 4.24 µM). For the same molecule, the MIC ([Candida] auris [21]) was 0.49 µg/mL (≈ 2.12 µM), the MIC ([Candida] auris [22]) was 0.98 µg/mL (≈ 4.24 µM) and the MIC ([Candida] auris [23]) was 0.98 µg/mL (≈ 4.24 µM). It also gave an MIC ([Candida] auris [24]) of 0.49 µg/mL (≈ 2.12 µM), an MIC ([Candida] auris [25]) of 0.98 µg/mL (≈ 4.24 µM) and an MIC (Candida duobushaemulonii [26]) of 0.49 µg/mL (≈ 2.12 µM). The MIC (Candida duobushaemulonii [27]) was 0.49 µg/mL (≈ 2.12 µM), the MIC ([Candida] haemuloni [28]) was 0.24 µg/mL (≈ 1.04 µM) and the MIC (Candida duobushaemulonii [29]) was 0.24 µg/mL (≈ 1.04 µM). It also gave an MIC ([Candida] haemuloni [30]) of 0.12 µg/mL (≈ 0.519 µM), an MIC (Kodamaea ohmeri) of 0.24 µg/mL (≈ 1.04 µM) and an MIC (Pichia kudriavzevii [31]) of 0.24 µg/mL (≈ 1.04 µM). It also gave an MIC (Clavispora lusitaniae) of 1.95 µg/mL (≈ 8.43 µM), an MIC (Saccharomyces cerevisiae [32]) of 3.9 µg/mL (≈ 16.9 µM) and an MIC (Saccharomyces cerevisiae [33]) of 1.95 µg/mL (≈ 8.43 µM). The Activity (J774.A1) was “Non-Toxic”, the Activity (HEK293) was “Non-Toxic” and the Activity (Candida albicans [34]) was “Active”.
